In PMC10527666 (Molecular imaging and biology, 2023):

Experiments:
α-synuclein fibrils [1] = biological target: T1, α-synuclein fibrils (Homo sapiens, UniProt P37840); experiment: Competition binding assay against [^3H]BF2846
Procedure, shortened: (§1)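 Fibrils (α-synuclein 50 nM; Aβ42 100 nM) incubated with 3 nM [³H]BF2846 and varying concentrations of test compound in 50 mM Tris-HCl pH 7.4, 1 h at 37 °C. Nonspecific binding was defined with 0.5 μM unlabeled BF2846, and fibril-free filter blanks were run. Samples were GF/C-filtered, washed with 10 mM Tris/150 mM NaCl and scintillation-counted after 12 h, in triplicate. Ki was obtained by nonlinear regression using radioligand Kd.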

Aβ42 fibrils = Aβ42 fibrils (Homo sapiens, UniProt P05067); experiment: Competition binding assay against [^3H]BF2846
Aβ42 fibrils, sequence (P05067 672-713 limits assumed): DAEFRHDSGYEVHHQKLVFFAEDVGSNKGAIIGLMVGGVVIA
Procedure, shortened: as §1

α-synuclein fibrils [2] = biological target: T1, α-synuclein fibrils; experiment: Compound screening, 1-point inhibition of [^3H]BF2846 binding; conditions: read-out: % Inhibition [^3H]BF-2846
Procedure, shortened: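 Human α-synuclein (C-terminal intein fusion, expressed in E. coli BL21(DE3), purified, quantified by A280) was fibrillised. Fibrils at 100 nM were incubated with 100 nM test compound and 3 nM [³H]BF2846 in 50 mM Tris-HCl pH 7.4, 1 h at 37 °C, with nonspecific binding defined by 0.5 μM BF2846. Samples were GF/C-filtered and scintillation-counted, in triplicate. Bound radioligand was expressed as % of total binding and tested by one-way ANOVA.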

Row | Ki (α-synuclein fibrils [1]) | Ki (Aβ42 fibrils) | inhibition at 0.1 µM (α-synuclein fibrils [2]) | SMILES
1 | 0.0036 µM |  |  | COc1ccc(C(=O)Nc2cc(-c3ccc(I)cc3)no2)cc1 [Compound 21, N-(3-(4-iodophenyl)isoxazol-5-yl)-4-methoxybenzamide]
2 | 0.011 µM | 0.0361 µM | 80% | COc1ccc(C(=O)Nc2cc(-c3ccc(Br)cc3)no2)cc1 [Compound 15, N-(3-(4-bromophenyl)isoxazol-5-yl)-4-methoxybenzamide]
